A selection: hits, their analogues and other compounds. The true share with any hit is near 3%.
S1P1 ag pot: activates or potentiates agonism at human S1P1 receptor. S1P1 CRE-bla cells, forskolin, beta-lactamase FRET, potentiator mode; S1P1 agonist co-added at EC20, 2 nM; 100% = saturating reference agonist, 0% = basal. activation, % at 9.5 µM. 56,000 compounds, 0.57% hits. AID 449;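 active means activation above a cutoff set at the mean activation of all tested compounds plus 3 SD, cut at about 54% in these data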;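 further: forskolin at 4 µM as EC80 and the EC20 agonist is SEW2871; 100% = SEW2871 at its EC100 plus forskolin at EC80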
Target sequence (P21453 whole entry, looked up): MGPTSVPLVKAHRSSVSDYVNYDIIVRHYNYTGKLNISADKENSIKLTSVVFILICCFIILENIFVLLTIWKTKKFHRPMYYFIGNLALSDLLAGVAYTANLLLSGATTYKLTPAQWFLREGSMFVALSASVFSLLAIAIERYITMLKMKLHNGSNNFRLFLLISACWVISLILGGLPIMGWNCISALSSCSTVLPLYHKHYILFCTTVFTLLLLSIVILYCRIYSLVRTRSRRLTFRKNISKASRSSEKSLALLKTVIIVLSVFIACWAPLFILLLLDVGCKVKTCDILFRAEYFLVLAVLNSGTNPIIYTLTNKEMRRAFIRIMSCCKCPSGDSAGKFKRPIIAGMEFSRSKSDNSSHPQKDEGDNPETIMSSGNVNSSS
5HT1E ag: activates the human 5-HT1E serotonin receptor. P28566. CHO 5-HT1E Ga15 NFAT-bla reporter, FRET; 0% DMSO wells, 100% control agonist wells. activation, % at 6 µM. 65,000 compounds, 0.69% hits;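 active means activation above a set limit, the screen-wide mean activation plus 3 SD, cut at about 8.5% in these data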;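 further: 100% = positive control agonist at 1 µM giving full maximal response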
5-HT1A blocker: 5-HT1a (human) receptor antagonism; CHO 5-HT1a Ga15 NFAT-bla reporter, antagonist mode; AID 612; P08908; 62,000 compounds, 0.68% hits; inhibition, % at 10 µM;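 active means inhibition above the mean of all tested compounds plus 3 SD, cut at about 43% in these data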;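 further: receptor stimulated by 5-CT agonist at 100 nM near EC80; beta-lactamase reporter measured by ratiometric fluorescence of a cleavable substrate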
HTR1A agonist: agonists of human 5-HT1a serotonin receptor | P08908 | CHO 5-HT1a Ga15 NFAT-bla reporter, FRET ratio; 0% basal, 100% maximal reference agonist | activation, % at 10 µM | 65,000 compounds, 0.56% hits | AID 567;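 active means activation above the screen-wide mean activation plus 3 SD, cut at about 19% in these data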;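 further: 0% = DMSO wells and 100% = 5-CT at EC100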
5HT1E antag: blocks the human 5-HT1E serotonin receptor; P28566; CHO 5-HT1E Ga15 NFAT-bla reporter, FRET, antagonist; inhibition, % at 6 µM; 65,000 compounds, 0.99% hits;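 active means inhibition above a set limit, the mean inhibition across every tested compound plus 3 SD, cut at about 29% in these data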;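 further: signal is the 460 over 535 nm emission ratio of beta-lactamase substrate; 0% = agonist plus DMSO wells and 100% = wells without agonist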
S1P3 ag: agonists of human S1P3 receptor; S1P3 NFAT-BLA reporter cells, agonism, FRET ratio; relative to 1 µM S1P, basal subtracted; activation, % at 4.5 µM; 60,000 compounds, 0.1% hits; AID 373;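 active means activation above the screen-wide mean plus 3 SD, cut at about 4.5% in these data, passing the limit was not always enough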
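Assay system: stable CHO line with human S1P3, Gα16, NFAT-BLA reporter; Detection: FRET β-lactamase substrate fluorescence, excitation 405 nm, 460/535 nm emission ratio, background-subtracted; Read-out: percent activation versus median 1 µM S1P response, basal-subtracted, per plate; Incubation: cells plated overnight, compound 4 h 37 °C, substrate 2 h RT.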
* = called active by the depositor; x = no result shown.

SMILES	S1P1 ag pot	5HT1E ag	5-HT1A blocker	HTR1A agonist	5HT1E antag	S1P3 ag
CNc1oc(-c2ccc(OCc3ccccc3)cc2)nc1C#N	73.3*	-0.3	-23.8	-1.2	-1.7	0.4
CN(C)c1ccc(C(CC(=O)O)NC(=O)c2ccc(Cl)cc2)cc1 (centres undefined)	-4.4	0.7	7.2	-2.5	4.1	-0.5
COc1ccccc1N1CCN(C(=O)CSc2nc3ccccc3c(=O)n2CC2CCCO2)CC1 (centres undefined)	8.5	-0.2	10.1	0.5	4.7	-0.4
CC1CCCCC1NS(=O)(=O)c1ccc(S(=O)(=O)NCc2ccncc2)cc1 (centres undefined)	48.3	0.1	9.7	2.1	17.9	-1.4
CC(C)OC(=O)CSc1nnc(-c2cnccn2)n1-c1ccccc1	0.6	-0.1	-9.5	-0.4	-9.8	0.1
COc1cccc(C2=NOC(C(=O)Nc3cc(OC)c(OC)c(OC)c3)C2)c1 (centres undefined)	-2.4	0.3	-15.0	-0.5	9.6	-0.4
Nc1c(C(=O)NCc2ccc3c(c2)OCO3)c2nc3ccccc3nc2n1CCCN1CCOCC1	-136.8	13.0*	-14.8	37.4*	-7.3	7.9*
COc1ccc(C2=NOC(C(=O)Nc3cc(Br)ccc3O)C2)cc1OC (centres undefined)	-16.8	1.0	10.0	2.3	36.9*	0.3
Cc1ccc2c(c1)c1c(n2CC(O)Cn2c(C)nc3ccccc32)/C(=N\O)CCC1 (centres undefined)	-43.3	0.5	27.7	-4.1	-24.9	-0.2
Brc1ccc(CSc2nnc(-c3ccccn3)n2Cc2ccco2)cc1	x	-0.8	65.4*	-1.2	27.2	x
c1ccc2c(c1)[nH]c1c(N3CCC4(CC3)OCCO4)ncnc12	13.5	-0.7	x	4.0	22.4	-6.9
CCn1c2ccccc2c2nnc(SCC(=O)NC(CC(C)C)C(=O)OC)nc21 (centres undefined)	-39.6	0.4	-14.8	3.5	7.7	-0.4
Cc1cccc(OCc2nc(C#N)c(NCc3ccc4c(c3)OCO4)o2)c1	x	-0.1	42.9*	-0.9	6.3	x
O=C(c1cccc(C(=O)N2CCN(c3ccccc3F)CC2)c1)N1CCN(c2ccccc2F)CC1	x	0.1	2.6	1.2	-4.7	-0.3
CC1(C)Cc2c(C#N)c(NCCc3ccccc3)nc(-c3ccco3)c2CO1	-20.9	9.1*	x	49.5*	-53.1	11.7
COC(=O)C1=C(C)N(c2ccc(F)cc2)C(=O)C1	x	-0.2	10.2	0.7	-7.6	x
CCn1c(O)c(/C=N/n2cnnc2)sc1=S	-12.9	0.7	-12.3	0.7	3.6	0.2
CCOc1ccccc1N1CCN(Cc2cccc(OC)c2O)CC1	x	3.5	27.5	-0.5	-6.4	-1.1
CN(C)c1ccc(C2C=C(c3ccc(Cl)cc3OC(F)F)Nc3ncnn32)cc1 (centres undefined)	-32.9	4.9	2.3	27.7*	24.1	1.3
Cc1ccc(S(=O)(=O)Nc2cccc3ncccc23)s1	53.0	0.8	64.2*	-3.2	81.0*	0.4
O=C(NC1(C(F)(F)F)C(=O)Nc2c1c(=O)[nH]c(=O)n2Cc1ccco1)C1CCCCC1 (centres undefined)	-13.6	0.2	x	-0.3	10.5	-3.4
CCCCC(CC)C(=O)Nc1ccccc1C(=O)NC(C)C (centres undefined)	x	0.9	-1.1	0.9	-3.5	-0.3
COc1ccc(CN2C(=O)CN=C2Nc2cc(C)ccc2C)cc1	x	-1.0	8.6	-1.3	-0.4	x
CCOc1ccccc1N(CC(=O)NCC1CCCO1)C(=O)CCC(=O)Nc1ccccn1 (centres undefined)	2.8	1.7	4.8	-1.2	8.0	-0.4
COC(=O)c1ccc(OCC2c3cc(OC)c(OC)cc3CCN2C(=O)C2CC2)cc1 (centres undefined)	x	-0.5	23.3	1.9	34.5*	x
SMILES	S1P1 ag pot	5HT1E ag	5-HT1A blocker	HTR1A agonist	5HT1E antag	S1P3 ag
Nc1c(C(=O)NCCN2CCOCC2)c2nc3ccccc3nc2n1-c1ccc2c(c1)OCO2	-13.3	1.3	3.6	5.4	-1.4	0.2
O=C(CSc1cccc2cccnc12)N1CCCC1	46.2	0.4	17.1	-0.6	41.6*	-0.5
CN1CCN(c2ccccc2NC(=O)c2ccc(Br)o2)CC1	-4.9	13.4*	16.5	1.7	8.2	-1.0
Cc1ccc2nc(SCCC#N)nc(C)c2c1	-17.5	0.1	2.3	1.2	-3.9	0.3
CNc1nc(SCc2ccccc2)nc(N2CCOCC2)n1	-32.2	0.1	-0.4	-6.7	33.1*	0.3
Cc1cc(Nc2cccc(F)c2)nc(-c2ccccc2O)n1	2.7	0.0	36.6	-1.8	31.1*	0.8
Cc1ccc(CNC(=O)C2CNc3cc(C)ccc3O2)cc1 (centres undefined)	14.7	-0.9	4.7	-2.6	-5.8	0.6
O=C(C1COc2ccccc2O1)N1CCc2ccccc21 (centres undefined)	-26.2	0.2	0.3	-4.0	-17.6	0.0
Brc1ccc(C2=Nn3c(nnc3-c3cccnc3)SC2)s1	6.2	0.4	-15.0	-2.3	2.4	-0.2
CC(C)[C@H](NC(=O)OC(C)(C)C)c1nnc(S(=O)(=O)Cc2c(F)cccc2Cl)o1	17.8	1.2	78.7*	5.3	67.3*	-0.9
Cc1cccc(-c2cc3nc4c(c(N5CCC6(CC5)OCCO6)n3n2)CCCC4)c1	-10.9	-0.2	8.1	-3.4	14.7	-0.4
CCOC(=O)CSc1nnc([C@H](Cc2ccccc2)NC(=O)OC(C)(C)C)o1	-6.4	0.4	-17.2	-0.2	-9.4	0.0
CCOCCCNC(=O)Cn1cc2c(n1)CCCC2	-24.3	-0.6	15.2	36.3*	-7.2	0.0
Cc1ccc(C)c(NC(=O)CC(NCCCN2CCOCC2)C(=O)O)c1 (centres undefined)	-5.8	-1.3	11.5	-1.5	4.7	-0.2
Cc1cc(N2CCOCC2)nc(SCC(=O)c2ccccc2)n1	x	0.0	-5.8	1.9	1.8	x
CCOC(=O)c1c(C)[nH]c(C(C)=O)c1C	-25.6	0.1	-11.3	-0.6	5.3	-0.9
CC1(C)Cc2c(c(N3CCCC3)nc3sc4c(N5CCN(CCO)CC5)ncnc4c23)CO1	x	0.9	-6.4	5.6	40.8*	x
CN(CC(=O)NCc1ccco1)S(=O)(=O)c1ccc2c(c1)n(C)c(=O)c(=O)n2C	0.0	0.3	-6.9	-3.5	1.6	-0.1
O=C(CN(C(=O)CSc1nnc(COc2ccccc2)o1)c1ccc(F)cc1)NC1CCCC1	20.8	0.0	12.7	39.7*	-3.0	-0.8
Cc1ccc2c(c1)[nH]c1c(N3CCN(Cc4ccc5c(c4)OCO5)CC3)ncnc12	32.6	0.1	21.6	-1.2	-2.3	-2.3
COc1ccc(C(=O)C(CN2CCOCC2)c2ccccc2)cc1F (centres undefined)	80.4	0.2	76.5*	-2.3	38.6*	-1.3
O=C(CCCc1nc(-c2ccccc2)no1)NCc1cccnc1	-6.9	0.3	-6.9	-3.0	-10.1	0.2

Screens (PubChem)
